Assays:
Monoglyceride lipase [1] = molecular target: T1, Monoglyceride lipase (Homo sapiens, UniProt Q99685); experiment: Inhibition of recombinant C-terminal His6-tagged human MAGL expressed in Escherichia coli using 2-arachidonoyl-[3H]-glycerol as substrate incubated for 20 mins by scintillation counting method
T1 sequence (Q99685 whole entry): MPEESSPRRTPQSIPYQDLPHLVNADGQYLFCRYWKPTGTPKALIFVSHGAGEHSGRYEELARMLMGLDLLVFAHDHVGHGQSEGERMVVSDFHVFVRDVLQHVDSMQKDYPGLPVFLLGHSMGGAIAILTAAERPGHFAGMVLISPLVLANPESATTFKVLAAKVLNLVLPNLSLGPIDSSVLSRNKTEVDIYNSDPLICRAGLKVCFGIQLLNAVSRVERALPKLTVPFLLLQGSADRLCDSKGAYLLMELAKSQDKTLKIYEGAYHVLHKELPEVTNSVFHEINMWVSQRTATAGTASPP

[2] = molecular target: T2, Fatty-acid amide hydrolase 1 (Homo sapiens, UniProt O00519); experiment: Inhibition of recombinant C-terminal His-tagged human FAAH expressed in sf21 cells using N-arachidonoyl-[14C]-ethanolamine as substrate assessed as reduction in [14C]ethanolamine production incubated for 30 mins by scintillation counting method
T2 sequence (O00519 whole entry): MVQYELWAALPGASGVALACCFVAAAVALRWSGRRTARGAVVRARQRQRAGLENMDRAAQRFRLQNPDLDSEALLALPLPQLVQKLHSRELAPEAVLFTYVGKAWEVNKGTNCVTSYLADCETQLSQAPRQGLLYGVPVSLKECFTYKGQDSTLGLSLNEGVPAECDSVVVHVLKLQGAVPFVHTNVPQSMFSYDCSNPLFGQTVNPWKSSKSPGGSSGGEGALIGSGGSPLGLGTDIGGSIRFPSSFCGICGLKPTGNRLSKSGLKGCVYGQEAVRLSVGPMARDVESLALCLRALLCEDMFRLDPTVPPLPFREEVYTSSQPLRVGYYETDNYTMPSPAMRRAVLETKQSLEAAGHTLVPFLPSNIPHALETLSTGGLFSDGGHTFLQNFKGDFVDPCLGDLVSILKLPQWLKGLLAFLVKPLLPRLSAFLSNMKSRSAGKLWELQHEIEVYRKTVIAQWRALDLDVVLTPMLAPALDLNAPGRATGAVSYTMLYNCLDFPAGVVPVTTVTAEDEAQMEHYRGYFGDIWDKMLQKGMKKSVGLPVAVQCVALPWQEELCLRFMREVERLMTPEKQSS
Procedure, shortened: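 Human recombinant FAAH (2 µg/sample) incubated in 50 mM Tris-HCl, pH 9.5, 37 °C, 30 min with N-arachidonoyl-[14C]-ethanolamine diluted with unlabelled AEA. [14C]-ethanolamine released was quantified by scintillation counting of the aqueous phase after extraction with 2 volumes CHCl3/MeOH 1:1. Values are means of three experiments.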

Monoglyceride lipase [3] = molecular target: T1, Monoglyceride lipase; experiment: Inhibition of recombinant C-terminal His6-tagged human MAGL expressed in Escherichia coli using 2-arachidonoyl-[3H]-glycerol as substrate preincubated for 10 mins followed by substrate addition measured after 20 mins by scintillation counting method
Procedure, shortened: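 Human recombinant MGL (10,000xg cytosolic fraction, 0.05 µg/sample) is pre-incubated with compound for 10 min. It is then incubated 20 min at 37 °C in 50 mM Tris-HCl pH 7.0 with 2-arachidonoyl-[3H]-glycerol diluted with unlabelled 2-AG. The mix is extracted with 2 vol CHCl3/MeOH 1:1, and [3H]-glycerol in the aqueous phase is counted by scintillation. Values are means of three experiments.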

[4] = Selectivity ratio of IC50 for human recombinant C-terminal His-tagged FAAH expressed in sf21 cells to IC50 for recombinant C-terminal His6-tagged human MAGL expressed in Escherichia coli
Procedure, shortened: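 Ratio of IC50 values from two radiometric assays, each read by scintillation counting of the aqueous phase after CHCl3/MeOH 1:1 extraction. MGL assay: 10,000xg cytosolic fraction of human recombinant MGL (0.05 µg/sample), 50 mM Tris-HCl pH 7.0, 37 °C, 20 min, 2-arachidonoyl-[3H]-glycerol. FAAH assay: human recombinant FAAH (2 µg/sample), pH 9.5, 37 °C, 30 min, [14C]-anandamide. Means of three experiments.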

[5] = molecular target: T3, Fatty-acid amide hydrolase 1 (Mus musculus, UniProt O08914); experiment: Inhibition of FAAH in mouse brain membrane using [13C]oleamide as substrate by LC-MS analysis; assay type: cell membranes
T3 sequence (O08914 whole entry): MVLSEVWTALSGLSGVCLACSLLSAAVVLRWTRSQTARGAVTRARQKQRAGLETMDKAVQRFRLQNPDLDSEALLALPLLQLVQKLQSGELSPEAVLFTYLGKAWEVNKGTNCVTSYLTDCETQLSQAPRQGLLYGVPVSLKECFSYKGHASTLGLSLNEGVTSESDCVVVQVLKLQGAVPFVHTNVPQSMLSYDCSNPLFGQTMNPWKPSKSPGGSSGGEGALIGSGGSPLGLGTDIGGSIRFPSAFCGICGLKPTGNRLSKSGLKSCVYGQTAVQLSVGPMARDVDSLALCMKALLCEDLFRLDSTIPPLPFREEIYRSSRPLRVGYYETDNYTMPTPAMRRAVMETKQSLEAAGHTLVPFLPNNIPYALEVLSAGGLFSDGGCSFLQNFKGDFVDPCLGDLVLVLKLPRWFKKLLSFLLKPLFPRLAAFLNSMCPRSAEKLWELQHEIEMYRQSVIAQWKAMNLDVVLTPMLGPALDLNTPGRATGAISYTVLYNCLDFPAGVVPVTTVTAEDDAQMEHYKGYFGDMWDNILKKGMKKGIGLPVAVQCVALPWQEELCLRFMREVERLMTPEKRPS

[6] = molecular target: T4, Fatty-acid amide hydrolase 1 (Rattus norvegicus, UniProt P97612); experiment: Inhibition of FAAH in rat brain membranes using N-arachidonoyl-[14C]-ethanolamine as substrate assessed as reduction in [14C]ethanolamine production incubated for 30 mins by scintillation counting method; assay type: cell membranes, Membrane
T4 sequence (P97612 whole entry): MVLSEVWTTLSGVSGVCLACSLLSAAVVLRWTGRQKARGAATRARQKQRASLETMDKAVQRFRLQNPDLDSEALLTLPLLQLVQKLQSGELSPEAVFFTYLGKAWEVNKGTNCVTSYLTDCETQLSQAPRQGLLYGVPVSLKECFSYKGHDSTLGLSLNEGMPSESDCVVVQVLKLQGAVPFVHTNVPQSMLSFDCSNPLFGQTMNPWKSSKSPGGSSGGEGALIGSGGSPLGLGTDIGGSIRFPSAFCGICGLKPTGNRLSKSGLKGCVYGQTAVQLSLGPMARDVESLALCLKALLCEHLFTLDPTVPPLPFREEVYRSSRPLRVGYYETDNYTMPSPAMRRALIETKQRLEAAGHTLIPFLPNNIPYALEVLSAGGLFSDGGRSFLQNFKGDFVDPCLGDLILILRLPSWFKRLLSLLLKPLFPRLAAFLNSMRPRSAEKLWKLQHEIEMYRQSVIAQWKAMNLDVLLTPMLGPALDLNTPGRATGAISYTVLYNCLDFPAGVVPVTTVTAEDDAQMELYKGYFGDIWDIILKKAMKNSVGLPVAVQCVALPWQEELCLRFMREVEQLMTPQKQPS
Procedure, shortened: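 10,000×g membrane fraction of rat brain (70 µg per sample) incubated in 50 mM Tris-HCl pH 9.5 at 37 °C for 30 min with N-arachidonoyl-[14C]-ethanolamine diluted with AEA. Released [14C]-ethanolamine measured by scintillation counting of the aqueous phase after CHCl3/MeOH 1:1 extraction. Means of three experiments.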

SMILES | IC50 (Monoglyceride lipase [1]) [µM] | IC50 [6] [µM] | further results
O=C1[C@H](c2ccc(F)cc2)[C@@H](c2ccc3c(c2)OCO3)N1C1CCN(C(=O)n2cncn2)CC1 [listing 1 of 2 here] | 0.0046 | – | IC50 [2]: 4.05 µM; IC50 (Monoglyceride lipase [3]): 0.104 µM
O=C(N1CCCCC1)n1cncn1 | > 10 | – | –
O=C1[C@@H](c2ccc(F)cc2)[C@H](c2ccc3c(c2)OCO3)N1C1CCN(C(=O)n2cncn2)CC1 | 0.0312 | – | IC50 [2]: 7.74 µM; Ratio IC50 [4]: 248; IC50 (Monoglyceride lipase [3]): 0.728 µM
O=C(Oc1ccc([N+](=O)[O-])cc1)N1CCC(C(O)(c2ccc3c(c2)OCO3)c2ccc3c(c2)OCO3)CC1 | – | – | IC50 [5]: > 10 µM
O=C1[C@H](c2ccc(F)cc2)[C@@H](c2ccc3c(c2)OCO3)N1C1CCN(C(=O)n2cncn2)CC1 [listing 2 of 2 here] | – | – | Ratio IC50 [4]: 880
O=C1[C@H](c2ccc(F)cc2)[C@@H](c2ccc3c(c2)OCO3)N1C1CCN(Cc2ccccc2)CC1 (racemic) | > 10 | – | –
COc1ccc([C@H]2C(=O)N(C3CCN(C(=O)n4cncn4)CC3)[C@@H]2c2ccc(OC)cc2)cc1 (racemic) | – | 3.68 | –
O=C(Oc1ccc([N+](=O)[O-])cc1)N1CCC(N2C(=O)[C@H](c3ccc(F)cc3)[C@H]2c2ccc3c(c2)OCO3)CC1 (racemic) | 0.00141 | – | IC50 [2]: > 10 µM; Ratio IC50 [4]: > 7
COc1ccc([C@H]2C(=O)N(C3CCN(C(=O)n4cncn4)CC3)[C@@H]2c2ccc(OC)c(OC)c2)cc1OC (racemic) | – | > 10 | –
O=C1[C@H](c2ccc(F)cc2)[C@@H](c2ccc3c(c2)OCO3)N1C1CCN(C(=O)n2ccnc2)CC1 (racemic) | > 10 | – | –
COc1ccc([C@H]2C(=O)N(C3CCN(C(=O)n4cncn4)CC3)[C@@H]2c2ccc(OC)c(OC)c2)cc1 (racemic) | – | 0.725 | –
COc1ccc([C@H]2C(=O)N(C3CCN(C(=O)n4cncn4)CC3)[C@@H]2c2ccc3c(c2)OCO3)cc1 (racemic) | – | 2.59 | –
O=C1[C@H](c2ccc(F)cc2)[C@@H](c2ccc3c(c2)OCO3)N1C1CCNCC1 (racemic) | > 10 | – | –
O=C(OC(C(F)(F)F)C(F)(F)F)N1CCC(N2C(=O)[C@H](c3ccc(F)cc3)[C@H]2c2ccc3c(c2)OCO3)CC1 (racemic) | – | > 50 | –

From ChEMBL document CHEMBL3785023, “Development and Pharmacological Characterization of Selective Blockers of 2-Arachidonoyl Glycerol Degradation with Efficacy in Rodent Models of Multiple Sclerosis and Pain” (J Med Chem, 2016)
